Screening results deposited in PubChem BioAssay by several laboratories.
ABCG2 block – inhibitors of human ABCG2 transporter, ABCB1 counter-screen; Q9UNQ0; IgMXP3 cells, JC-1 efflux, flow cytometry; inhibition, % at 6.6 µM; hit rate 0.1% among 190,000; AID 1325;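 active = inhibition above 80%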;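 note: 0% = DMSO and 100% = nicardipine control wells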
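Times: 10 min at 25 °C | Test system: Two drug-resistant human cell lines, ABCG2 and ABCB1 | Quantity: 3 million cells/mL final, two lines in 1:1 ratio | Signal: Flow cytometry, 530 nm JC-1 signal | Dosing: Compound at 6.6 µM | Controls: Nicardipine and DMSO wells | Reagent: JC-1 as fluorescent efflux pump substrate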
ABCB1 inh – blocks JC-1 efflux by human ABCB1 transporter. hit rate 0.067% among 190,000. inhibition, % at 6.6 µM. P08183. CCRF-Adr cells, flow cytometry; in the data active = inhibition above about 40%;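 note: 0% = vehicle and 100% = reference inhibitor; higher value means more JC-1 retained so stronger ABCB1 efflux block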
Rad51 HR inh – blocks human Rad51 in homologous recombination; Q06609; hRad51 DNA strand exchange, fluorescence dequenching; inhibition, % at 10 µM; hit rate 0.085% among 200,000; AID 1385;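 active = inhibition above 40% at the single screening dose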;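 note: 0% = DMSO control wells and 100% = blanks with heterologous ssDNA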
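Material: Human Rad51 nucleoprotein filaments preassembled on unlabelled ssDNA | Also added: Labelled 47-mer dsDNA for strand exchange | Dosing: Single dose, 10 µM final compound | Schedule: 30-min compound preincubation and 15-min exchange, both room temperature | Technique: Fluorescence dequenching at 485/520 nm | Measure: Percent inhibition relative to plate controls and blanks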
PERK inh – inhibitors of human PERK kinase. hit rate 0.17% among 220,000. AID 1416. inhibition, % at 5.6 µM. CHO PERK-DD fusion, SEAP luminescence translation reporter. Q9NZJ5;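 active = inhibition above the mean inhibition of all tested compounds plus 3 SD, set separately per screening campaign, cut at about 2.9% in these data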;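 note: PERK kinase domain activated by AP20187 dimerizer at 100 nM; 0% = DMSO with dimerizer and 100% = rapamycin at 8.4 µM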
HMGR II inh – blocks class II HMG-CoA reductase of Enterococcus faecalis. purified E. faecalis HMGR, NADPH absorbance 340 nm kinetic. inhibition, % at 10 µM. hit rate 0.41% among 190,000. AID 1066;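 active = inhibition above a set limit, the median over all tested compounds plus 3 SD, cut at about 9.5% in these data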;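 note: enzyme runs in reverse so mevalonate oxidation gives rising NADPH absorbance; 0% = complete reaction with DMSO and 100% = background rate lacking mevalonate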
Furin inhibitor – inhibitors of human furin; P09958; purified furin, fluorogenic substrate cleavage; inhibition, % at 20 µM or 30 µM; hit rate 0.061% among 220,000; AID 463115; in the data active = inhibition above about 25%
Target sequence (P09958 108-714 limits assumed): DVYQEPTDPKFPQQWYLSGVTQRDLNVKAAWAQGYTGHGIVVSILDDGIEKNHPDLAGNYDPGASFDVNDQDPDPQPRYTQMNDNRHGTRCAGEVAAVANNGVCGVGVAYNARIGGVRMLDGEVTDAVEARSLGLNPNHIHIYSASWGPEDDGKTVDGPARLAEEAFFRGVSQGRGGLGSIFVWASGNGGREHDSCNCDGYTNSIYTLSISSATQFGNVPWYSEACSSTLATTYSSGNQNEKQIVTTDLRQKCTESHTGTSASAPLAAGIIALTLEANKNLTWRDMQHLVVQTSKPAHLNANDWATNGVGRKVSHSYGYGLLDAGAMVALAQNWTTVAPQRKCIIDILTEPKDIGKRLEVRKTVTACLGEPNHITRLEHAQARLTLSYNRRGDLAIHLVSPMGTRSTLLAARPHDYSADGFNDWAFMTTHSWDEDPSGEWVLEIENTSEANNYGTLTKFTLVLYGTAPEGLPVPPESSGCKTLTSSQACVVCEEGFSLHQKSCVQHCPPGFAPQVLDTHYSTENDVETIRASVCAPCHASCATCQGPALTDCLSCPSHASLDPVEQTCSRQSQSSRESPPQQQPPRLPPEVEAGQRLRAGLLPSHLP
Active calls of the source: *. In the library only some 0.77% were active in any assay of this set; here they are far more common.

O=C(CCN1C(=O)c2ccccc2C1=O)N(CCO)Cc1ccccc1 was read as ABCG2 block 2.6, ABCB1 inh 1.1, PERK inh 0.1, HMGR II inh -2.2 and Furin inhibitor 26.6*.
For COC(=O)[C@@]1(Cc2ccc(F)cc2)[C@H]2c3cc(C(=O)N(C)C)n(Cc4nc5ccccc5[nH]4)c3C[C@H]2CN1C(=O)c1ccccc1 the results were ABCG2 block 0.0, ABCB1 inh 0.0, Rad51 HR inh -0.3, PERK inh -0.6, HMGR II inh 11.5* and Furin inhibitor -20.2.
For Cc1cc(NC(=O)C2CCCN2C(=O)Nc2c(C)cccc2C)ccc1-n1cnnn1 (stereo not given) the results were ABCG2 block 0.6, ABCB1 inh 0.5, Rad51 HR inh -12.7, PERK inh -0.1, HMGR II inh 12.3* and Furin inhibitor -22.3.
Screening Cc1ccccc1NC(=O)NCCCN1CCCC1 returned ABCG2 block 1.2, ABCB1 inh 0.5, Rad51 HR inh -3.1, PERK inh 3.5*, HMGR II inh -2.4 and Furin inhibitor -18.7.
Cc1ccc(N2CCN(C(=O)c3cc(C(=O)c4ccccc4C)c[nH]3)CC2)c(C)c1 was read as ABCG2 block 3.7, ABCB1 inh 5.5, Rad51 HR inh 43.2*, PERK inh 0.1, HMGR II inh 7.8 and Furin inhibitor -11.5.
For Cn1cccc1C(=O)OCC(=O)N1CC(=O)Nc2ccccc21 the results were ABCG2 block 2.7, ABCB1 inh 0.8, Rad51 HR inh 6.8, PERK inh 0.2, HMGR II inh 10.8* and Furin inhibitor -35.9.
Screening CC(NCCC(c1ccccc1)c1ccccc1)c1ccccc1 (stereo not given) returned ABCG2 block -3.9, ABCB1 inh 2.5, Rad51 HR inh -5.8, PERK inh -1.3, HMGR II inh 18.9* and Furin inhibitor -16.7.
For COc1ccc(-n2ncc3c(N4CCN(Cc5ccccc5)CC4)ncnc32)cc1 the results were ABCG2 block 35.9, ABCB1 inh 1.1, Rad51 HR inh -4.7, PERK inh -0.9, HMGR II inh -1.1 and Furin inhibitor -12.1.
For FC(F)(F)c1cc(C(F)(F)F)c2ccc(Oc3ccccc3)nc2n1 the results were ABCG2 block -0.4, ABCB1 inh -0.2, Rad51 HR inh -5.6, PERK inh -0.1, HMGR II inh -5.9 and Furin inhibitor -16.4.
For C=CCNC(=S)/N=c1/ccccn1CCC the results were Rad51 HR inh -0.5, PERK inh 2.0 and Furin inhibitor -12.0.
`Cc1[nH]c2c([N+](=O)[O-])cccc2c1C` gave Rad51 HR inh -6.7, PERK inh 2.4 and Furin inhibitor -16.8.
For C=CCNC(=O)c1c(Cl)cnn1-c1ccc(C)cc1 the results were ABCG2 block 3.0, ABCB1 inh 0.5, Rad51 HR inh 31.4, PERK inh 0.7, HMGR II inh -1.2 and Furin inhibitor -7.0.
For O=C(Nc1ccccc1O)c1cc(S(=O)(=O)N2CCOCC2)ccc1Cl the results were ABCG2 block 1.3, ABCB1 inh 0.9, Rad51 HR inh 12.4, PERK inh 0.1, HMGR II inh 0.0 and Furin inhibitor -22.7.
Screening O=C(Nc1ccncc1)c1cn(-c2ccccc2)nc1-c1cccs1 returned ABCG2 block -1.3, ABCB1 inh -0.8, PERK inh 0.0, HMGR II inh 13.4* and Furin inhibitor -15.4.
Screening O=C(O)c1cnn(-c2ccccc2)c1-c1ccccc1 returned ABCG2 block 16.4, ABCB1 inh 1.1, Rad51 HR inh -9.9, PERK inh 0.2, HMGR II inh 0.4 and Furin inhibitor -10.7.
Screening O=C(O[C@@H]1Cc2c(O)cc(O)cc2O[C@@H]1c1cc(O)c(O)c(O)c1)c1cc(O)c(O)c(O)c1 returned ABCG2 block -2.8, Rad51 HR inh 1.6, PERK inh 0.3 and HMGR II inh 14.2*.
For CCOC(=O)C1CCN(C(=O)c2c(-c3ccccc3)noc2C)CC1 the results were ABCG2 block 0.6, ABCB1 inh 0.7, Rad51 HR inh -5.0, PERK inh 0.1, HMGR II inh 14.2* and Furin inhibitor -34.8.
For CCOC(=O)CCC(NC(=O)CCC(=O)NC(CCC(=O)OCC)C(=O)OCC)C(=O)OCC (stereo not given) the results were ABCG2 block 2.5, ABCB1 inh 0.1, PERK inh 1.1, HMGR II inh -2.2 and Furin inhibitor -5.3.
For COC(=O)c1ccc(-n2c(C)cc(C(=O)CSc3cccc[n+]3[O-])c2C)cc1 the results were ABCG2 block 3.8, ABCB1 inh -0.2, Rad51 HR inh 72.8*, PERK inh 0.0, HMGR II inh 1.6 and Furin inhibitor -28.3.
Screening CCOC(=O)c1cc(C)sc1/N=C/C1=C(O)CCCC1=O returned ABCG2 block 7.3, ABCB1 inh 0.6, Rad51 HR inh 10.8, PERK inh -1.2, HMGR II inh -0.9 and Furin inhibitor 36.4*.
O=C(Nc1ccc(-c2nc3ccccc3o2)cc1)c1ccc2c(c1)OCO2 was read as ABCG2 block 5.3, ABCB1 inh -0.4, Rad51 HR inh 87.2*, PERK inh -0.7, HMGR II inh 0.4 and Furin inhibitor -15.3.
For Cc1cc(N)ccc1N1CCCC1 the results were ABCG2 block 4.1, ABCB1 inh 0.4, Rad51 HR inh 60.4*, PERK inh 1.8, HMGR II inh -3.6 and Furin inhibitor -33.6.
COc1cccc(-c2noc(-c3ccoc3C)n2)c1 was read as ABCG2 block 2.7, ABCB1 inh 0.8, PERK inh 3.1*, HMGR II inh -1.2 and Furin inhibitor -17.3.
`CCOC(=O)NC(=O)CSc1nnnn1-c1ccccc1` gave ABCG2 block 11.4, ABCB1 inh 6.3, Rad51 HR inh -11.1, PERK inh -1.3, HMGR II inh -1.1 and Furin inhibitor 37.6*.
CN1CCN(Cc2c(C#N)c3ccccc3n2C)CC1 was read as ABCG2 block 1.4, ABCB1 inh 0.2, Rad51 HR inh -3.9, PERK inh -0.9, HMGR II inh -5.7 and Furin inhibitor -19.2.
Screening Cc1cc(=O)[nH]c(N/N=C/c2ccc(C)o2)n1 returned ABCG2 block -0.5, ABCB1 inh -0.5, PERK inh -0.7, HMGR II inh 0.5 and Furin inhibitor 8.5.
`Cc1cc(C)c(S(=O)(=O)Nc2ccc(OCC(=O)O)cc2)c(C)c1` gave ABCG2 block -1.5, ABCB1 inh -0.9, Rad51 HR inh -7.1, PERK inh 0.8, HMGR II inh -0.5 and Furin inhibitor -17.5.
COc1ccc(NC(=O)CSc2nncn2C)cc1OC was read as ABCG2 block 10.3, ABCB1 inh 2.3, Rad51 HR inh -2.1, PERK inh 2.4, HMGR II inh -2.7 and Furin inhibitor 26.9*.
For NC(=O)c1ccccc1N/C=C/C(=O)c1ccc(F)cc1 the results were ABCG2 block 1.1, ABCB1 inh 0.2, PERK inh 0.2, HMGR II inh -7.7 and Furin inhibitor 27.2*.
For O=C(Nc1nc(-c2ccccc2)cs1)NC1CCCCC1 the results were ABCG2 block 24.3, ABCB1 inh 0.4, Rad51 HR inh -0.5, PERK inh 0.3, HMGR II inh 10.9* and Furin inhibitor -18.7.
